Xi reactivation: X-chromosome reactivation activator | XiGFP mouse fibroblasts, % GFP-positive cells imaging, 3 d; cells co-treated with 5-aza-dC sensitizer; scaled so ellipticine positive control = 100% | activation, % at 7.58 µM | 360,000 compounds, 0.055% hits;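 active = mean normalized replicate activation at least 10% and every replicate at or above 10%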;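 note: 0% = median of on-plate neutral control wells and 100% = ellipticine 6 µM median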
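Assay system: SV40-immortalized XiGFP fibroblast cells, line 68-5-11; buffer or medium: DMEM plus 5-aza-dC sensitizer; compound: one concentration, pinned; timing: compounds 3 days, fix/stain 15 min at room temperature; benchmarks: positive control ellipticine, 6 µM final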
SR-BI DiI-HDL act: activators of SR-BI mediated HDL lipid uptake; CHO ldlA[mSR-BI] cells, DiI-HDL uptake fluorescence, 3 h; 100 = double the neutral-control signal; activation, % at 12.5 µM; AID 504775; 320,000 compounds, 0.096% hits;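 active = mean replicate activation of at least 60% and every replicate at or above 60%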;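 note: 0% = median plate neutral-control signal and 100% = twice that signal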
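Test system: SR-BI-overexpressing, LDLR-lacking CHO cells; Medium: Ham's F12 with 0.5% BSA, HEPES 25 mM, pH 7.4; Schedule: 3 h, 37 °C; Technique: bottom-read fluorescence, 550/595 nm.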
SR-BI HDL uptake: blocks mouse SR-BI lipid uptake from DiI-HDL; Q61009; ldlA[mSR-BI] CHO cells, DiI-HDL uptake fluorescence, 3 h; inhibition, % at 12.5 µM; 320,000 compounds, 0.96% hits;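 active = mean replicate inhibition of at least 70% and a set share of replicates each scoring 70 or more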;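 note: 0% = median of neutral control wells and 100% = median of positive control wells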
Target sequence (Q61009 whole entry, looked up): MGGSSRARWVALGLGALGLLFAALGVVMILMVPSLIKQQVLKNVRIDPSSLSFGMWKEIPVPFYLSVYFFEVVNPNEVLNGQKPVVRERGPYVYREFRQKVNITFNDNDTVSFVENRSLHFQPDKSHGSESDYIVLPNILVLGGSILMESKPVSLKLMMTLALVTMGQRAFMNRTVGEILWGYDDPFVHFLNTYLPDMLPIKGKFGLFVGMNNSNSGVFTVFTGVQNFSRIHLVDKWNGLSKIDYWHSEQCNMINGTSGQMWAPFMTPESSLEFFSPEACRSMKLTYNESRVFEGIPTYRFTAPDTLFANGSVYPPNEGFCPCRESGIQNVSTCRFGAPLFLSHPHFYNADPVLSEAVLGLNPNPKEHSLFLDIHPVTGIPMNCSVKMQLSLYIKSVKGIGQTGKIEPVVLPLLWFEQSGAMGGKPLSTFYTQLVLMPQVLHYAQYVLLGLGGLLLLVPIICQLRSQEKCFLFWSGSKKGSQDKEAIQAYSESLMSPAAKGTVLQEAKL
NSD2 inh: inhibitors of human histone methyltransferase NSD2; O96028; NSD2 peptide methylation, AlphaScreen, 120 min; inhibition, % at 12.5 µM; 310,000 compounds, 0.54% hits; in the data active = inhibition above about 50%
ARNT TACC3 PPI: ARNT/TACC3 interaction disruption; AlphaScreen His-ARNT PAS-B/GST-TACC3 binding, luminescence; TACC3 fragment carries E629A point mutation; inhibition, % at 9.99 µM; 390,000 compounds, 0.66% hits; AID 623870;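 active = mean inhibition of replicates at least 50% and at least half of replicates each reaching 50%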;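 note: 0% = complete ARNT plus TACC3 wells and 100% = ARNT alone without TACC3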
sPLA2-III inh: Blocks human group III sPLA2 activity | Q9NZ20 | QFRET BODIPY PC-A2 liposome hydrolysis, fluorescence | inhibition, % at 12.2 µM | 370,000 compounds, 0.56% hits | AID 743126;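 active = inhibition above mean plus 3 SD of compounds lying within the high and low control bounds, cut at about 19% in these data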;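 note: 0% = median of test compound wells and 100% = no enzyme DMSO wells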
hGIII sPLA2 conf: human GIII-sPLA2 inhibition, confirmation | inhibition, % at 12.2 µM | 2,000 compounds, 34% hits | recombinant hGIII-sPLA2, BODIPY PC-A2 QFRET fluorescence | AID 743280 | shares compounds with sPLA2-III inh;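 active = mean inhibition across triplicates above the hit cutoff set in the earlier primary screen, cut at about 19% in these data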;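 note: 0% = enzyme with DMSO and 100% = DMSO wells lacking enzyme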
535nm interf: 535nm fluorescence interference, HGIII-sPLA2 counter-screen | 2,000 compounds, 8.5% hits | BODIPY FL product fluorescence interference, QFRET | shares compounds with sPLA2-III inh | inhibition, % at 12.2 µM;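 active = average inhibition above the solvent-only control mean plus 3 SD, cut at about 6% in these data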;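 note: 0% = DMSO with substrate plus product and 100% = DMSO with substrate alone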
BODIPY interf DR: 535nm optical interference dose response, HGIII-sPLA2 counter-screen; shares compounds with sPLA2-III inh; BODIPY FL product fluorescence interference, cell-free; IC50, µM; 240 tested, under 10 active; AID 743455;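 active = IC50 at or below 10 µM; inactive = IC50 above 10 µM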
The depositor's hits bear a star; . = no result shown. Compounds with a hit are over-represented: about 2% of the library has one in this group of screens.

SMILES | Xi reactivation | SR-BI DiI-HDL act | SR-BI HDL uptake | NSD2 inh | ARNT TACC3 PPI | sPLA2-III inh | hGIII sPLA2 conf | 535nm interf | others
Cc1cccc(COc2ccccc2C(=O)N(C)CC(=O)Nc2cccc(F)c2)c1 | 0.0 | -36.6 | 36.6 | -2.8 | -13.0 | -24.2 | . | .
COc1cc(C(=O)NNc2nc3cc4c(cc3s2)OCO4)cc(OC)c1OC | 0.0 | 8.1 | -8.1 | . | 7.4 | 19.2* | 18.5 | -4.8
O=[N+]([O-])c1ccc(N2N=C(c3ccco3)CC2c2ccccc2)cc1 (configuration not stated) | . | -8.4 | 8.4 | -3.6 | -5.2 | 22.9* | 20.1* | 9.3*
C/C(=N\NC(=O)c1nnn(-c2nonc2N)c1-c1ccccc1)c1ccccc1O | 0.6 | -86.3 | 86.3* | -1.3 | 3.1 | 26.4* | 30.4* | 1.6 | BODIPY interf DR=>122
COCCn1c(C)nnc1SCC(=O)NNC(=O)c1ccc(Br)cc1 | 0.5 | 24.9 | -24.9 | -4.5 | -19.1 | 0.5 | . | .
Cc1ccc(S(=O)(=O)N(C)CCCC(=O)Nc2ccccn2)cc1 | 0.0 | 13.4 | -13.4 | -6.0 | -1.0 | 19.6* | -1.3 | -8.7
COc1ccc(C=NCC2OCCc3ccccc32)cc1OC (configuration not stated) | 0.0 | 19.5 | -19.5 | 4.6 | -4.9 | 7.2 | . | .
S=C1NCN(C2CCCCC2)CN1CCc1ccccc1 | 0.0 | . | . | 4.2 | . | 21.5* | 20.5* | -9.0
O=C(N/N=C/c1c(O)ccc2ccccc12)c1ccc(Br)o1 | 0.4 | -124.3 | 124.3* | -1.4 | 3.8 | 19.4* | -2.2 | -2.0
COC(=O)c1ccc(C(=O)OC)c(NC(=S)N2CCCC2)c1 | 0.0 | -7.9 | 7.9 | 8.7 | 6.7 | 13.6 | . | .
O=C(O)CC(C(=O)Nc1ccc(Cl)cc1Cl)C1CCCO1 (configuration not stated) | -0.2 | 14.7 | -14.7 | 0.0 | -11.0 | -0.1 | . | .
C/C(=N\NC(=O)c1ccc(CN2CCc3ccccc3C2)cc1)c1ccccc1O | 0.1 | -108.7 | 108.7* | -2.9 | -4.3 | 32.8* | 24.3* | -21.3
COc1ccccc1CNC(=O)COC(=O)Cc1ccc(Br)cc1 | 0.4 | 8.0 | -8.0 | -1.9 | 4.3 | -16.4 | . | .
O=C(N/N=C/c1ccc(Br)s1)c1cccnc1 | 0.0 | 21.0 | -21.0 | -1.4 | 12.7 | 0.9 | . | .
COc1cc(NCc2ccccc2)c2ncn(C(C)C)c2c1 | 0.0 | -5.7 | 5.7 | . | 13.9 | 8.1 | . | .
O=C(N/N=C/c1cccc(OC(=O)c2cccc(Br)c2)c1)c1cccnc1 | 0.0 | 5.4 | -5.4 | 0.5 | -1.5 | -11.3 | . | .
CCc1ccc(Nc2nc(N)nc(CSc3nc4ccccc4s3)n2)cc1 | 0.1 | 10.3 | -10.3 | 3.4 | -18.3 | 23.8* | -3.1 | 0.0
COc1ccc(-c2c(C#N)c(SCC(N)=O)nc3c2CCCC3)cc1 | . | -28.8 | 28.8 | -2.5 | -4.7 | 19.8* | 19.6* | -6.8
C/C(=N\N=C\c1cccc(F)c1)c1nnn(-c2nonc2N)c1C | 0.1 | -28.2 | 28.2 | . | -1.5 | 20.5* | -4.7 | -6.8
O=C(COc1ccccc1)Nc1cccc(-c2nnc(-c3ccccc3)o2)c1 | . | -1.3 | 1.3 | -2.1 | -3.5 | -6.1 | . | .
CN(C)c1ccc(-c2cc(O)c3ncccc3c2)cc1 | 0.0 | -7.1 | 7.1 | . | 35.6 | 26.5* | 17.7 | -7.0
COc1ccccc1NC(=O)c1ccc2c(c1)CCN2S(C)(=O)=O | 0.1 | -60.3 | 60.3 | 4.1 | -2.8 | 9.3 | . | .

Screening results as filed in PubChem BioAssay.
